# Laboratory results as given in publication PMC6606825 (Journal of Ginseng Research, 2018).
# Assay: Pharmacokinetics of CK and its metabolite 20
# Type: in vivo, healthy Chinese volunteers
# Conditions: mean (SD)
# In short: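 Healthy adults given one oral tablet dose fasting (overnight, or 10 h in a crossover food-effect arm); 30 subjects from the 100/200/400 mg groups were pooled with 24 from 200 mg fasting periods. Plasma was stored at −70°C, extracted with MTBE plus internal standards and assayed by LC-MS/MS. Cmax was observed and AUClast calculated by linear trapezoid, each divided by dose. The metabolite/parent ratio was also calculated. Genotyping used Sequenom MassARRAY, and log-transformed values were compared by one-way ANOVA.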
# [1] = ABCG2 rs3114018 AA (first line)
# [2] = ABCG2 rs3114018 AA (third line)
smiles,measurement,setting,value
"CC(C)=CCC[C@](C)(O)[C@H]1CC[C@]2(C)[C@@H]1[C@H](O)C[C@@H]1[C@@]3(C)CC[C@H](O)C(C)(C)[C@@H]3CC[C@]12C [20(S)-PPD, 20(S)-protopanaxadiol]",Ratio 20(S)-PPD/CK Cmax/D,ABCG2 rs2725248 CC,0.74 (0.83) %
same,20(S)-PPD AUClast/D,[1],0.91 (0.71)
same,20(S)-PPD Cmax/D,[1],0.03 (0.02)
same,Ratio 20(S)-PPD/CK AUClast/D,[1],4.78 (4.26) %
same,Ratio 20(S)-PPD/CK Cmax/D,[1],0.96 (0.87) %
same,20(S)-PPD AUClast/D,[2],0.88 (0.92)
same,20(S)-PPD Cmax/D,[2],0.03 (0.03)
same,Ratio 20(S)-PPD/CK AUClast/D,[2],5.73 (8.96) %
same,Ratio 20(S)-PPD/CK Cmax/D,[2],1.25 (1.73) %
same,20(S)-PPD AUClast/D,ABCG2 rs3114018 CA,0.80 (0.73)
same,20(S)-PPD Cmax/D,ABCG2 rs3114018 CA,0.03 (0.03)
same,Ratio 20(S)-PPD/CK AUClast/D,ABCG2 rs3114018 CA,3.46 (4.62) %
same,Ratio 20(S)-PPD/CK Cmax/D,ABCG2 rs3114018 CA,1.17 (1.94) %
same,20(S)-PPD AUClast/D,ABCG2 rs6857600 CC,0.89 (0.83)
same,20(S)-PPD Cmax/D,ABCG2 rs6857600 CC,0.03 (0.03)
same,Ratio 20(S)-PPD/CK AUClast/D,ABCG2 rs6857600 CC,4.61 (6.81) %
same,Ratio 20(S)-PPD/CK Cmax/D,ABCG2 rs6857600 CC,1.26 (1.91) %
same,20(S)-PPD AUClast/D,ABCG2 rs6857600 TC,0.65 (0.64)
same,20(S)-PPD Cmax/D,ABCG2 rs6857600 TC,0.02 (0.02)
same,Ratio 20(S)-PPD/CK AUClast/D,ABCG2 rs6857600 TC,2.91 (3.24) %
same,Ratio 20(S)-PPD/CK Cmax/D,ABCG2 rs6857600 TC,0.75 (0.80) %
same,20(S)-PPD AUClast/D,ABCG2 rs6857600 TT,0.48 (0.53)
same,20(S)-PPD Cmax/D,ABCG2 rs6857600 TT,0.02 (0.02)
same,Ratio 20(S)-PPD/CK AUClast/D,ABCG2 rs6857600 TT,4.27 (5.76) %
same,Ratio 20(S)-PPD/CK Cmax/D,ABCG2 rs6857600 TT,0.95 (1.30) %
same,20(S)-PPD AUClast/D,ABCG2 rs12505410 GG,0.92 (0.62)
same,20(S)-PPD Cmax/D,ABCG2 rs12505410 GG,0.03 (0.02)
same,Ratio 20(S)-PPD/CK AUClast/D,ABCG2 rs12505410 GG,3.61 (2.83) %
same,Ratio 20(S)-PPD/CK Cmax/D,ABCG2 rs12505410 GG,0.90 (0.55) %
same,20(S)-PPD AUClast/D,ABCG2 rs12505410 GT,1.00 (0.74)
same,Ratio 20(S)-PPD/CK AUClast/D,ABCG2 rs12505410 GT,4.63 (5.21) %
same,Ratio 20(S)-PPD/CK Cmax/D,ABCG2 rs12505410 GT,1.36 (2.02) %
same,20(S)-PPD AUClast/D,ABCG2 rs12505410 TT,0.63 (0.82)
same,20(S)-PPD Cmax/D,ABCG2 rs12505410 TT,0.02 (0.03)
same,Ratio 20(S)-PPD/CK AUClast/D,ABCG2 rs12505410 TT,4.03 (7.68) %
same,Ratio 20(S)-PPD/CK Cmax/D,ABCG2 rs12505410 TT,0.97 (1.54) %
same,20(S)-PPD AUClast/D,ABCG2 rs17731799 GG,0.91 (0.71)
same,20(S)-PPD Cmax/D,ABCG2 rs17731799 GG,0.03 (0.02)
same,Ratio 20(S)-PPD/CK AUClast/D,ABCG2 rs17731799 GG,4.78 (4.26) %
same,Ratio 20(S)-PPD/CK Cmax/D,ABCG2 rs17731799 GG,0.96 (0.87) %
same,20(S)-PPD AUClast/D,ABCG2 rs17731799 GT,0.82 (0.77)
same,20(S)-PPD Cmax/D,ABCG2 rs17731799 GT,0.03 (0.03)
same,Ratio 20(S)-PPD/CK AUClast/D,ABCG2 rs17731799 GT,3.65 (5.14) %
same,Ratio 20(S)-PPD/CK Cmax/D,ABCG2 rs17731799 GT,1.28 (2.16) %
same,20(S)-PPD AUClast/D,ABCG2 rs17731799 TT,0.80 (0.85)
same,20(S)-PPD Cmax/D,ABCG2 rs17731799 TT,0.03 (0.03)
same,Ratio 20(S)-PPD/CK AUClast/D,ABCG2 rs17731799 TT,4.76 (7.86) %
same,Ratio 20(S)-PPD/CK Cmax/D,ABCG2 rs17731799 TT,1.08 (1.53) %
same,20(S)-PPD AUClast/D,CFTR rs213950 AG,0.91 (0.99)
same,20(S)-PPD Cmax/D,CFTR rs213950 AG,0.03 (0.04)
same,Ratio 20(S)-PPD/CK AUClast/D,CFTR rs213950 AG,4.96 (7.34) %
same,Ratio 20(S)-PPD/CK Cmax/D,CFTR rs213950 AG,1.45 (2.26) %
same,20(S)-PPD AUClast/D,CFTR rs213950 GG,0.64 (0.54)
same,20(S)-PPD Cmax/D,CFTR rs213950 GG,0.02 (0.02)
same,Ratio 20(S)-PPD/CK AUClast/D,CFTR rs213950 GG,2.67 (3.18) %
same,Ratio 20(S)-PPD/CK Cmax/D,CFTR rs213950 GG,0.64 (0.66) %
same,20(S)-PPD AUClast/D,CFTR rs213968 CC,0.64 (0.55)
same,20(S)-PPD Cmax/D,CFTR rs213968 CC,0.02 (0.02)
same,Ratio 20(S)-PPD/CK AUClast/D,CFTR rs213968 CC,2.81 (3.33) %
same,Ratio 20(S)-PPD/CK Cmax/D,CFTR rs213968 CC,0.65 (0.69) %
same,20(S)-PPD AUClast/D,CFTR rs213968 CT,0.90 (0.98)
same,20(S)-PPD Cmax/D,CFTR rs213968 CT,0.03 (0.04)
same,Ratio 20(S)-PPD/CK AUClast/D,CFTR rs213968 CT,4.70 (7.26) %
same,Ratio 20(S)-PPD/CK Cmax/D,CFTR rs213968 CT,1.40 (2.23) %
same,20(S)-PPD AUClast/D,CFTR rs213968 TT,0.97 (0.49)
same,20(S)-PPD Cmax/D,CFTR rs213968 TT,0.04 (0.02)
same,Ratio 20(S)-PPD/CK AUClast/D,CFTR rs213968 TT,5.87 (7.37) %
same,Ratio 20(S)-PPD/CK Cmax/D,CFTR rs213968 TT,1.40 (1.51) %
same,20(S)-PPD AUClast/D,CFTR rs213976 GG,1.12 (0.43)
same,20(S)-PPD Cmax/D,CFTR rs213976 GG,0.04 (0.02)
same,Ratio 20(S)-PPD/CK AUClast/D,CFTR rs213976 GG,7.39 (8.42) %
same,Ratio 20(S)-PPD/CK Cmax/D,CFTR rs213976 GG,1.68 (1.73) %
same,20(S)-PPD AUClast/D,CFTR rs213976 GT,0.83 (0.78)
same,20(S)-PPD Cmax/D,CFTR rs213976 GT,0.03 (0.03)
same,Ratio 20(S)-PPD/CK AUClast/D,CFTR rs213976 GT,4.01 (4.96) %
same,Ratio 20(S)-PPD/CK Cmax/D,CFTR rs213976 GT,1.32 (2.08) %
same,20(S)-PPD AUClast/D,CFTR rs213976 TT,0.74 (0.87)
same,20(S)-PPD Cmax/D,CFTR rs213976 TT,0.02 (0.03)
same,Ratio 20(S)-PPD/CK AUClast/D,CFTR rs213976 TT,3.63 (6.72) %
same,Ratio 20(S)-PPD/CK Cmax/D,CFTR rs213976 TT,0.81 (1.29) %
same,20(S)-PPD AUClast/D,CFTR rs1042077 GG,0.97 (0.49)
same,20(S)-PPD Cmax/D,CFTR rs1042077 GG,0.04 (0.02)
same,Ratio 20(S)-PPD/CK AUClast/D,CFTR rs1042077 GG,5.87 (7.37) %
same,Ratio 20(S)-PPD/CK Cmax/D,CFTR rs1042077 GG,1.40 (1.51) %
same,20(S)-PPD AUClast/D,CFTR rs1042077 GT,0.92 (0.99)
same,20(S)-PPD Cmax/D,CFTR rs1042077 GT,0.03 (0.04)
same,Ratio 20(S)-PPD/CK AUClast/D,CFTR rs1042077 GT,4.85 (7.37) %
same,Ratio 20(S)-PPD/CK Cmax/D,CFTR rs1042077 GT,1.44 (2.26) %
same,20(S)-PPD AUClast/D,CFTR rs1042077 TT,0.68 (0.55)
same,20(S)-PPD Cmax/D,CFTR rs1042077 TT,0.02 (0.02)
same,Ratio 20(S)-PPD/CK AUClast/D,CFTR rs1042077 TT,2.95 (3.37) %
same,Ratio 20(S)-PPD/CK Cmax/D,CFTR rs1042077 TT,0.68 (0.70) %
same,20(S)-PPD AUClast/D,CFTR rs2106155 AA,1.09 (0.41)
same,20(S)-PPD Cmax/D,CFTR rs2106155 AA,0.04 (0.02)
same,Ratio 20(S)-PPD/CK AUClast/D,CFTR rs2106155 AA,7.22 (7.81) %
same,Ratio 20(S)-PPD/CK Cmax/D,CFTR rs2106155 AA,1.67 (1.60) %
same,20(S)-PPD AUClast/D,CFTR rs2106155 CA,0.88 (0.82)
same,20(S)-PPD Cmax/D,CFTR rs2106155 CA,0.04 (0.03)
same,Ratio 20(S)-PPD/CK AUClast/D,CFTR rs2106155 CA,4.03 (5.36) %
same,Ratio 20(S)-PPD/CK Cmax/D,CFTR rs2106155 CA,1.39 (2.26) %
